Experimental data as given in ChEMBL document CHEMBL5058577, “EUbOPEN Chemogenomics Library 2 (Multiplex)” (2022).

Tested on: U2OS
Assay: Multiplex assay against U2OS
Type: toxicity, cell-based
Conditions: human
How it was run: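 Hoechst33342, BioTracker Green Microtubule Cytoskeleton Dye, MitoTracker Red and Annexin V Alexa Fluor 680 were added to live cells at seeding, and imaging on a CQ1 microscope at 37°C and 5% CO2 followed compound addition. Gating by CellPathfinder machine learning separated cells into Hoechst high-intensity objects or normal cells, then normal cells into healthy, pyknosed or fragmented nuclei, then pyknosed cells into mitotic or apoptotic. Per cents of healthy-nucleus cells are reported for the tubulin, mitochondrial-mass and membrane-permeability phenotypes.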

[1] = 12 h, 1 µM, compound concentration 1 uM, replicate 1
[2] = 12 h, 1 µM, compound concentration 1 uM, replicate 2
[3] = 12 h, 10 µM, compound concentration 10 uM, replicate 1
[4] = 12 h, 10 µM, compound concentration 10 uM, replicate 2
[5] = 24 h, 1 µM, compound concentration 1 uM, replicate 1
[6] = 24 h, 1 µM, compound concentration 1 uM, replicate 2
[7] = 24 h, 10 µM, compound concentration 10 uM, replicate 1
[8] = 24 h, 10 µM, compound concentration 10 uM, replicate 2
[9] = 48 h, 1 µM, compound concentration 1 uM, replicate 1
[10] = 48 h, 1 µM, compound concentration 1 uM, replicate 2
[11] = 48 h, 10 µM, compound concentration 10 uM, replicate 1
[12] = 48 h, 10 µM, compound concentration 10 uM, replicate 2

SMILES: N#Cc1c(Oc2cccc(OS(=O)(=O)CCCC(F)(F)F)c2)cccc1C(F)(F)F
- Population Apoptotic (%) [1]: 77%
- Population Fragmented Nuclei (%) [1]: 27%
- Population Healthy Nuclei (%) [1]: 61%
- Population Hoechst High Intensity Objects (%) [1]: 3%
- Population Membrane Permeable-Phenotype (%) [1]: 4%
- Population Mitochondria Different-Phenotype (%) [1]: 2%
- Population Mitotic Cells (%) [1]: 22%
- Population Normal (%) [1]: 96%
- Population Pyknosed Nuclei (%) [1]: 10%
- Population Tubulin-Different-Phenotype (%) [1]: 0%
- Total Cell Count [1]: 220
- Population Apoptotic (%) [2]: 81%
- Population Fragmented Nuclei (%) [2]: 12%
- Population Healthy Nuclei (%) [2]: 76%
- Population Hoechst High Intensity Objects (%) [2]: 0%
- Population Membrane Permeable-Phenotype (%) [2]: 7%
- Population Mitochondria Different-Phenotype (%) [2]: 7%
- Population Mitotic Cells (%) [2]: 18%
- Population Normal (%) [2]: 99%
- Population Tubulin-Different-Phenotype (%) [2]: 8%
- Total Cell Count [2]: 109
- Population Apoptotic (%) [3]: 78%
- Population Fragmented Nuclei (%) [3]: 27%
- Population Healthy Nuclei (%) [3]: 63%
- Population Hoechst High Intensity Objects (%) [3]: 3%
- Population Membrane Permeable-Phenotype (%) [3]: 11%
- Population Mitochondria Different-Phenotype (%) [3]: 8%
- Population Mitotic Cells (%) [3]: 21%
- Population Normal (%) [3]: 96%
- Population Pyknosed Nuclei (%) [3]: 8%
- Population Tubulin-Different-Phenotype (%) [3]: 7%
- Total Cell Count [3]: 222
- Population Apoptotic (%) [4]: 90%
- Population Fragmented Nuclei (%) [4]: 14%
- Population Healthy Nuclei (%) [4]: 75%
- Population Hoechst High Intensity Objects (%) [4]: 0%
- Population Membrane Permeable-Phenotype (%) [4]: 21%
- Population Mitochondria Different-Phenotype (%) [4]: 4%
- Population Mitotic Cells (%) [4]: 9%
- Population Normal (%) [4]: 99%
- Population Pyknosed Nuclei (%) [4]: 9%
- Total Cell Count [4]: 112
- Population Apoptotic (%) [5]: 75%
- Population Fragmented Nuclei (%) [5]: 25%
- Population Healthy Nuclei (%) [5]: 61%
- Population Hoechst High Intensity Objects (%) [5]: 2%
- Population Membrane Permeable-Phenotype (%) [5]: 4%
- Population Mitochondria Different-Phenotype (%) [5]: 2%
- Population Mitotic Cells (%) [5]: 24%
- Population Normal (%) [5]: 97%
- Population Pyknosed Nuclei (%) [5]: 12%
- Population Tubulin-Different-Phenotype (%) [5]: 3%
- Total Cell Count [5]: 263
- Population Apoptotic (%) [6]: 90%
- Population Fragmented Nuclei (%) [6]: 12%
- Population Healthy Nuclei (%) [6]: 79%
- Population Hoechst High Intensity Objects (%) [6]: 1%
- Population Membrane Permeable-Phenotype (%) [6]: 11%
- Population Mitochondria Different-Phenotype (%) [6]: 3%
- Population Mitotic Cells (%) [6]: 10%
- Population Normal (%) [6]: 98%
- Population Pyknosed Nuclei (%) [6]: 7%
- Population Tubulin-Different-Phenotype (%) [6]: 7%
- Total Cell Count [6]: 130
- Population Apoptotic (%) [7]: 66%
- Population Fragmented Nuclei (%) [7]: 26%
- Population Healthy Nuclei (%) [7]: 66%
- Population Hoechst High Intensity Objects (%) [7]: 6%
- Population Membrane Permeable-Phenotype (%) [7]: 10%
- Population Mitochondria Different-Phenotype (%) [7]: 8%
- Population Mitotic Cells (%) [7]: 33%
- Population Normal (%) [7]: 93%
- Population Pyknosed Nuclei (%) [7]: 7%
- Population Tubulin-Different-Phenotype (%) [7]: 5%
- Total Cell Count [7]: 252
- Population Fragmented Nuclei (%) [8]: 9%
- Population Healthy Nuclei (%) [8]: 83%
- Population Hoechst High Intensity Objects (%) [8]: 3%
- Population Membrane Permeable-Phenotype (%) [8]: 11%
- Population Mitochondria Different-Phenotype (%) [8]: 0%
- Population Normal (%) [8]: 96%
- Population Tubulin-Different-Phenotype (%) [8]: 7%
- Total Cell Count [8]: 130
- Population Apoptotic (%) [9]: 87%
- Population Fragmented Nuclei (%) [9]: 17%
- Population Healthy Nuclei (%) [9]: 70%
- Population Hoechst High Intensity Objects (%) [9]: 3%
- Population Membrane Permeable-Phenotype (%) [9]: 4%
- Population Mitochondria Different-Phenotype (%) [9]: 0%
- Population Mitotic Cells (%) [9]: 12%
- Population Normal (%) [9]: 96%
- Population Pyknosed Nuclei (%) [9]: 11%
- Population Tubulin-Different-Phenotype (%) [9]: 3%
- Total Cell Count [9]: 361
- Population Apoptotic (%) [10]: 100%
- Population Fragmented Nuclei (%) [10]: 16%
- Population Healthy Nuclei (%) [10]: 73%
- Population Hoechst High Intensity Objects (%) [10]: 2%
- Population Membrane Permeable-Phenotype (%) [10]: 9%
- Population Mitochondria Different-Phenotype (%) [10]: 4%
- Population Mitotic Cells (%) [10]: 0%
- Population Normal (%) [10]: 97%
- Population Pyknosed Nuclei (%) [10]: 9%
- Population Tubulin-Different-Phenotype (%) [10]: 7%
- Total Cell Count [10]: 195
- Population Apoptotic (%) [11]: 91%
- Population Fragmented Nuclei (%) [11]: 23%
- Population Healthy Nuclei (%) [11]: 64%
- Population Hoechst High Intensity Objects (%) [11]: 4%
- Population Membrane Permeable-Phenotype (%) [11]: 10%
- Population Mitochondria Different-Phenotype (%) [11]: 6%
- Population Mitotic Cells (%) [11]: 8%
- Population Normal (%) [11]: 95%
- Population Pyknosed Nuclei (%) [11]: 11%
- Population Tubulin-Different-Phenotype (%) [11]: 6%
- Total Cell Count [11]: 328
- Population Apoptotic (%) [12]: 100%
- Population Fragmented Nuclei (%) [12]: 11%
- Population Healthy Nuclei (%) [12]: 77%
- Population Hoechst High Intensity Objects (%) [12]: 3%
- Population Membrane Permeable-Phenotype (%) [12]: 13%
- Population Mitochondria Different-Phenotype (%) [12]: 4%
- Population Mitotic Cells (%) [12]: 0%
- Population Normal (%) [12]: 96%
- Population Pyknosed Nuclei (%) [12]: 10%
- Population Tubulin-Different-Phenotype (%) [12]: 7%
- Total Cell Count [12]: 184
